The values that follow come from ChEMBL document CHEMBL1143308, “Spiro-piperidine azetidinones as potent TRPV1 antagonists” (Bioorg Med Chem Lett, 2009).

For orientation: IC50 means the concentration at which inhibition is half-maximal. One may read the AUC(0-t) as the area under the concentration-time curve up to a stated or last time point. One may read the half-life as how long it takes for the measured level to halve. The term bioavailability denotes the share of a dose that reaches the circulation, judged against a reference dose that is usually intravenous. One may read the solubility as how much of the substance goes into solution per volume.

In brackets after ≈: the same amount, converted by molar mass. Activity calls are given as the source filed them. No cut-off for these calls is given here.

Series [1] concerns the target T1, Transient receptor potential cation channel subfamily V member 1 (Homo sapiens, UniProt Q8NER1). Description: Antagonist activity at TRPV1 expressed in HEK293 cells assessed as inhibition of capsaicin-induced activation at 10 uM by FLIPR assay. It counts as functional, cell-based. Further details: scale not given: the % may be the effect or the level left. In outline:
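TRPV1 FLIPR run at 37 °C in stably transfected HEK293 cells, capsaicin-activated. Percent inhibition measured with test compound at a single concentration of 10 µM, from DMSO solution, with a DMSO vehicle control.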

The nature of series [2]: Stability in pH 7.4 buffer after 24 hrs. It counts as physicochemical. The note with it: pH 7.4, 24 h. Put shortly:
(§1)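 Compound held in pH 7.4 buffer spiked with 0.1 M NaSMe and methylamine to mimic plasma nucleophiles. Followed by LC–MS for up to 24 h, tracking loss of parent and appearance of the ring-opened amino acid.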

The target in series [3] is T1, Transient receptor potential cation channel subfamily V member 1. Put plainly: Antagonist activity at TRPV1 expressed in HEK293 cells assessed as inhibition of capsaicin-induced activation by FLIPR assay. It counts as functional, cell-based. In outline: (§2)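 FLIPR calcium-flux run at 37 °C in a HEK293 line stably transfected with TRPV1. Channel activated by capsaicin or by PMA, and the IC50 is taken against each agonist. Compounds dissolved in DMSO, with DMSO alone as the vehicle control.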

Series [4] shares this target. Description: Antagonist activity at TRPV1 expressed in HEK293 cells assessed as inhibition of PMA-induced activation by FLIPR assay. It counts as functional, cell-based. Put shortly: as §2
A short description of series [5]: AUC (0 to 6 hrs) in rat at 10 mg/kg, po. It counts as ADME, organism-based. Also on record: time < 6 hr, dose 10 mg/kg, route oral. The note with it: plasma. In outline: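 Rat pharmacokinetics: oral dosing at 10 mpk in 20% HPBCD vehicle; AUC taken over 0–6 h.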
The nature of series [6]: Half life in iv dosed rat. It counts as ADME, organism-based. As to conditions: in vivo. In outline:
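Rat dosed intravenously as an add-on to the oral PK study (10 mpk oral in 20% HPBCD); terminal half-life from the iv arm.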

The nature of series [7]: Oral bioavailability in rat at 10 mg/kg. It counts as ADME, organism-based. The note with it: in vivo.
A short description of series [8]: Aqueous solubility of the compound. It counts as physicochemical. As to conditions: buffer.
A short description of series [9]: Stability in pH 7.4 buffer assessed as formation of 1-(tert-butoxycarbonyl)-3-(phenyl(phenylamino)methyl)azetidine-3-carboxylic acid after 2 hrs. It counts as physicochemical. As to conditions: pH 7.4, 2 h. Put shortly: as §1

T1 sequence (Q8NER1 whole entry): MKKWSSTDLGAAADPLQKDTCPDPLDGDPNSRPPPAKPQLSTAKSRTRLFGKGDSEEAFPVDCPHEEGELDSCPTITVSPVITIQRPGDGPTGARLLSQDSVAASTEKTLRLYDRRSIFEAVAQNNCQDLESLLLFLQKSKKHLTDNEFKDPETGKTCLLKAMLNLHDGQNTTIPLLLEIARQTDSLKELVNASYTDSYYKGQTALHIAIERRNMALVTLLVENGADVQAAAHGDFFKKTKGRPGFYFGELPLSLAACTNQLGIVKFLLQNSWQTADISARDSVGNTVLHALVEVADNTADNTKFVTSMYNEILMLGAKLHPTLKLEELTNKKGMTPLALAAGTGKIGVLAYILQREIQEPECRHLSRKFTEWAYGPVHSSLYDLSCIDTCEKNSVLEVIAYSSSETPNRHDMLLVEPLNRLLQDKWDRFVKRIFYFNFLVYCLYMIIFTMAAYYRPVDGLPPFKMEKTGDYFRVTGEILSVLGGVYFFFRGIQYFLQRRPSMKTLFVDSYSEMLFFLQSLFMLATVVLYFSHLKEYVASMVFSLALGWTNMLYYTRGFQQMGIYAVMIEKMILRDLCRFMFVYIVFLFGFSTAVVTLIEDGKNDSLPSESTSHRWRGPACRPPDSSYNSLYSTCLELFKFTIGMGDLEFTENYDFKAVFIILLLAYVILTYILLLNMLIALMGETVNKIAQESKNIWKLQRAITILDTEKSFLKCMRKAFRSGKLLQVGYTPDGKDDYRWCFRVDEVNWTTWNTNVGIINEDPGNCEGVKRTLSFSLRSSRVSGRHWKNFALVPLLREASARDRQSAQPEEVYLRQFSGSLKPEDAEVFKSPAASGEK

For `CC(C)(C)c1ccc(NC(=O)N2CCC3(CC2)C(=O)N(c2ccccc2)[C@@H]3c2ccccc2)cc1`, in series [1], the Activity came to 8.5%.

As to `O=C(Nc1ccc(C(F)(F)F)cc1)N1CCC2(CC1)C(=O)N(c1ccccn1)[C@@H]2c1ccccc1`, the Activity in series [1] was 83%.

`CC(C)(C)OC(=O)N1CCC2(CC1)C(=O)N(c1ccccc1)C2c1ccccc1` (centres undefined): in [2], the Stability entry was “Stable”.

With `O=C(Nc1ccc(C(F)(F)F)cc1)N1CCC2(CC1)C(=O)N(c1ccccn1)[C@H]2c1ccccc1`, the IC50 worked out at 13 nM in series [3] and 8.5 nM in series [4]. Further, the AUC(0-t) at 6 h in [5] turned out to be 2500 ng·h/mL. The molecule also had a half-life in [6] of 2.5 h. In series [7], the bioavailability was 45%. For the same molecule, the solubility in [8] is 0.3 µM (≈ 0.144 µg/mL).

With `CC(C)(C)OC(=O)N1CC2(C1)C(=O)N(c1ccccc1)C2c1ccccc1` (centres undefined), the Stability entry in [9] is given as “Unstable”.

Turning to `CC(C)c1ccc(NC(=O)N2CCC3(CC2)C(=O)N(c2ccccc2)[C@H]3c2ccccc2)cc1`, the IC50 in series [3] turned out to be 81 nM; in series [4], 43 nM. Moreover, the AUC(0-t) at 6 h in [5] was 19 ng·h/mL.

Consider `O=C(Nc1ccc(C(F)(F)F)cc1)N1CCC2(CC1)C(=O)N(c1ccccc1)C2c1ccccc1` (racemic), for which the figures for the IC50 in series [3] and in series [4] were 85 nM and 103 nM, respectively. This molecule yielded an area under the curve AUC(0-t) at 6 h in series [5] of 1660 ng·h/mL.

Consider `CC(C)(C)[C@H]1CC[C@@H](NC(=O)N2CCC3(CC2)C(=O)N(c2ccccc2)[C@H]3c2ccccc2)CC1`, for which the IC50 in series [3] turned out to be 528 nM; in [4] it was 232 nM.

In the case of `CC(C)(C)c1ccc(NC(=O)N2CCC3(CC2)CN(c2ccccc2)C3=O)cc1`, the IC50 in [3] came out at 80 nM; in series [4], 59 nM.

As for `CC(C)c1ccc(NC(=O)N2CCC3(CC2)C(=O)N(c2ccccc2)C3c2ccccc2)cc1` (centres undefined), the IC50 in series [3] was determined as 101 nM; in series [4], 113 nM. This molecule also came in with an AUC(0-t) at 6 h in series [5] of 44 ng·h/mL.

As for `CC(C)(C)c1ccc(NC(=O)N2CCC3(CC2)C(=O)N(c2ccccc2)[C@H]3c2ccccc2)cc1`, the IC50 in series [3] was 9.4 nM; in [4] it was 12 nM. Also, the AUC(0-t) at 6 h in series [5] is 49 ng·h/mL. In [8], the solubility was determined as 0.094 µM (≈ 0.044 µg/mL).

With `CC(C)(C)c1ccc(NC(=O)N2CCC3(CC2)CN(c2ccccc2-c2ccccc2)C3=O)cc1`, the Activity in [1] was found to be 73%.

In the case of `CC(C)(c1ccccc1)c1ccc(NC(=O)N2CCC3(CC2)C(=O)N(c2ccccc2)[C@H]3c2ccccc2)cc1`, in [3], the IC50 is 226 nM.

As for `O=C(Nc1ccc(C(F)(F)F)cn1)N1CCC2(CC1)C(=O)N(c1ccccc1)C2c1ccccc1` (racemic), the half-inhibitory concentration (IC50) in series [3] came out at 205 nM; in [4], 318 nM.

Turning to `CC(C)(C)[C@H]1CC[C@H](NC(=O)N2CCC3(CC2)C(=O)N(c2ccccc2)[C@H]3c2ccccc2)CC1`, the IC50 in series [3] was 49 nM; in series [4] it was 32 nM.

On to `CC(C)c1ccc(NC(=O)N2CCC3(CC2)C(=O)N(c2ccccc2)[C@@H]3c2ccccc2)cc1`, for which the result in series [1] was inactive.
